The results in this text go back to ChEMBL document CHEMBL5653631, “A Potent and Selective ULK1 Inhibitor Suppresses Autophagy and Sensitizes Cancer Cells to Nutrient Stress” (iScience, 2018).

The structures appear in SMILES notation.

In assay [1] the target is Mitogen-activated protein kinase kinase kinase 10 (Homo sapiens) (UniProt Q02779). The assay is described as follows: Inhibition of human recombinant MLK2 at 40 nM in presence of ATP by radiometric assay relative to control.
Assay [2] deals with 5'-AMP-activated protein kinase catalytic subunit alpha-2 (Homo sapiens) (UniProt P54646). The assay is described as follows: Inhibition of human recombinant AMPKa2 at 40 nM related to control ULK1. Put shortly: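 Radiometric activity assays in a panel of 327 human recombinant kinases, each run in duplicate at one inhibitor concentration. Activity remaining is expressed as percent of vehicle control, and percent inhibition is calculated as 100% minus percent activity remaining.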

Assay [3] deals with Calcium/calmodulin-dependent protein kinase type 1G (Homo sapiens) (UniProt Q96NX5). The assay is described as follows: Inhibition of human recombinant CaMK1g at 40 nM related to control ULK1.
Assay [4] deals with T1, Mitogen-activated protein kinase kinase kinase 5 (Homo sapiens) (UniProt Q99683).
T1 sequence (whole entry): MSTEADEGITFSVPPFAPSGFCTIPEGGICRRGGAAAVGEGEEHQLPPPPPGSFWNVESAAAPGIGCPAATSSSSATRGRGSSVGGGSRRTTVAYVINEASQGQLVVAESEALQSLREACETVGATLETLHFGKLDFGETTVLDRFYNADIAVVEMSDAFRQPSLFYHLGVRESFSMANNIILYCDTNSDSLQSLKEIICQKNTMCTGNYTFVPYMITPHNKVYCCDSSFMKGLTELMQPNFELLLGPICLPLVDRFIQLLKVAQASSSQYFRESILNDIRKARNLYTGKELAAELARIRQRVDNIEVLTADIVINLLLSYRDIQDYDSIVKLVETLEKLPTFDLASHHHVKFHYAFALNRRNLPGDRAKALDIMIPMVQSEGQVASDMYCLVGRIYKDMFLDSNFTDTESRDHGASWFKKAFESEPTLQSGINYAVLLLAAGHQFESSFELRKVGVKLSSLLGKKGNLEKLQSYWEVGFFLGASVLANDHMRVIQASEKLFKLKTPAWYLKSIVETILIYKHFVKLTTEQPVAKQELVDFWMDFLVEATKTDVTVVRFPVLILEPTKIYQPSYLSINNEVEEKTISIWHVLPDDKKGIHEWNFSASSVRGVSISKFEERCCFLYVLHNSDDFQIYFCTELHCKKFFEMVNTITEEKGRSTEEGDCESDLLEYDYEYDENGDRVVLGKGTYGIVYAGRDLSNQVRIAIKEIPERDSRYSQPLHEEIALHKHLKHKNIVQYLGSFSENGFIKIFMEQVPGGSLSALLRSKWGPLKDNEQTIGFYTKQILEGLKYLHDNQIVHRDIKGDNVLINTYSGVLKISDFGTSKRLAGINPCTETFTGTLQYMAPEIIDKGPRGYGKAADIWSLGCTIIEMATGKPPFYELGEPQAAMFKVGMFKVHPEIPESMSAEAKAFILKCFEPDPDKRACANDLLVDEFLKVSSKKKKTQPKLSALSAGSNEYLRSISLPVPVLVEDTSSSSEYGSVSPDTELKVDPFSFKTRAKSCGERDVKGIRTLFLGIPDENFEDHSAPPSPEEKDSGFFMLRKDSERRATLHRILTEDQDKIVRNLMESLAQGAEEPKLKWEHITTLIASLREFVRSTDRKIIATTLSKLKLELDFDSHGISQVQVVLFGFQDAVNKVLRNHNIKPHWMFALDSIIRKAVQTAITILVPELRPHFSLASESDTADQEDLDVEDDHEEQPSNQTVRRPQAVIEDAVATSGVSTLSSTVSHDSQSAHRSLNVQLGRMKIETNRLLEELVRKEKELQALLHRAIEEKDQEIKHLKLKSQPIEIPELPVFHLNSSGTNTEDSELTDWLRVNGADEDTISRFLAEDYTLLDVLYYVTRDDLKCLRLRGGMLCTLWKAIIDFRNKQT
Briefly: Inhibition of human recombinant MAP3K5 at 500 nM in presence of ATP by radiometric assay relative to control.

For assay [5], the target named is T2, Calcium/calmodulin-dependent protein kinase type IV (Homo sapiens) (UniProt Q16566).
T2 sequence (whole entry): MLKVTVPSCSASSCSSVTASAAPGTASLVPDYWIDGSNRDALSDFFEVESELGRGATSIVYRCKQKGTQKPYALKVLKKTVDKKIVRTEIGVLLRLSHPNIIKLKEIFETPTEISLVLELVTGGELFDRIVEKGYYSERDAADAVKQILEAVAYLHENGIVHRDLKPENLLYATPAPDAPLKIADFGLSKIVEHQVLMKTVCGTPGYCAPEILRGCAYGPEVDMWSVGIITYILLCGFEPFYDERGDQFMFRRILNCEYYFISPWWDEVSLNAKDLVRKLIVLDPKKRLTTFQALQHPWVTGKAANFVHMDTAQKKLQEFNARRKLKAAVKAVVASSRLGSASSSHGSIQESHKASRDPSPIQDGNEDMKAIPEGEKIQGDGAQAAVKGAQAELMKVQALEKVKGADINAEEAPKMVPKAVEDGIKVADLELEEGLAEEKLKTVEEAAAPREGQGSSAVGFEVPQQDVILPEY
The assay is described as follows: Inhibition of human recombinant CaMK4 at 500 nM related to control ULK1.

The target in assay [6] is Homeodomain-interacting protein kinase 1 (Homo sapiens) (UniProt Q86Z02). Briefly: Inhibition of human recombinant HIPK1 at 500 nM related to control ULK1.
Assay [7] addresses Vascular endothelial growth factor receptor 2 (Homo sapiens) (UniProt P35968). The assay is described as follows: Inhibition of human recombinant KDR at 500 nM related to control ULK1.
Assay [8] addresses Serine/threonine-protein kinase SBK1 (Homo sapiens) (UniProt Q52WX2). The assay is described as follows: Inhibition of human recombinant SBK1 at 500 nM related to control ULK1.
The target of assay [9] is Tyrosine-protein kinase SYK (Homo sapiens) (UniProt P43405). The assay is described as follows: Inhibition of human recombinant SYK at 500 nM related to control ULK1.
Assay [10] deals with Serine/threonine-protein kinase MRCK beta (Homo sapiens) (UniProt Q9Y5S2). Briefly: Inhibition of human recombinant MRCKb at 15 nM in presence of ATP by radiometric assay relative to control.
For assay [11], the target named is Serine/threonine-protein kinase Nek6 (Homo sapiens) (UniProt Q9HC98). The assay is described as follows: Inhibition of human recombinant NEK6 at 15 nM related to control ULK1.
The target of assay [12] is Mitogen-activated protein kinase 11 (Homo sapiens) (UniProt Q15759). Briefly: Inhibition of human recombinant p38beta at 15 nM related to control ULK1.
Chain of Mitogen-activated protein kinase 11 (Homo sapiens) (Q15759 whole entry): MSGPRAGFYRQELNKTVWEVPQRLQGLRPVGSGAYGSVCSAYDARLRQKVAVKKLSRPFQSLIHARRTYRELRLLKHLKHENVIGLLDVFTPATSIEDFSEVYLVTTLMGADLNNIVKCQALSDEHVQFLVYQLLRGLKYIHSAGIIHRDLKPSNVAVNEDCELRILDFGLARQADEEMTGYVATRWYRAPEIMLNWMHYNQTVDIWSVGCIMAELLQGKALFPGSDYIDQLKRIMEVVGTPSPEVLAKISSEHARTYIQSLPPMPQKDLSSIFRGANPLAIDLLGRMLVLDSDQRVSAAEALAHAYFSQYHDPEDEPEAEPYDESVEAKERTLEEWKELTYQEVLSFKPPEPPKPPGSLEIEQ

Chain of Serine/threonine-protein kinase SBK1 (Homo sapiens) (Q52WX2 whole entry): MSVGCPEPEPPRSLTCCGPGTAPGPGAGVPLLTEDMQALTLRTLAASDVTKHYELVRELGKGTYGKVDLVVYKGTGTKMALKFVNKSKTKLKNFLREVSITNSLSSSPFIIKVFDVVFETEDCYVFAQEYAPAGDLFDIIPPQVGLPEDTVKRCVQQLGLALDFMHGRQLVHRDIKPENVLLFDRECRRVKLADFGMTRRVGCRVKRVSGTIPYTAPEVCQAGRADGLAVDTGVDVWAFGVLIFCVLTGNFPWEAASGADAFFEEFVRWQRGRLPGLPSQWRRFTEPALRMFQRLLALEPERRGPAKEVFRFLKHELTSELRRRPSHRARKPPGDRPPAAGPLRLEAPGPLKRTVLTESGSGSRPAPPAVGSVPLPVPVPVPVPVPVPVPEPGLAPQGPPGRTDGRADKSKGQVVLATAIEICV
Chain of Homeodomain-interacting protein kinase 1 (Homo sapiens) (Q86Z02 whole entry, looked up): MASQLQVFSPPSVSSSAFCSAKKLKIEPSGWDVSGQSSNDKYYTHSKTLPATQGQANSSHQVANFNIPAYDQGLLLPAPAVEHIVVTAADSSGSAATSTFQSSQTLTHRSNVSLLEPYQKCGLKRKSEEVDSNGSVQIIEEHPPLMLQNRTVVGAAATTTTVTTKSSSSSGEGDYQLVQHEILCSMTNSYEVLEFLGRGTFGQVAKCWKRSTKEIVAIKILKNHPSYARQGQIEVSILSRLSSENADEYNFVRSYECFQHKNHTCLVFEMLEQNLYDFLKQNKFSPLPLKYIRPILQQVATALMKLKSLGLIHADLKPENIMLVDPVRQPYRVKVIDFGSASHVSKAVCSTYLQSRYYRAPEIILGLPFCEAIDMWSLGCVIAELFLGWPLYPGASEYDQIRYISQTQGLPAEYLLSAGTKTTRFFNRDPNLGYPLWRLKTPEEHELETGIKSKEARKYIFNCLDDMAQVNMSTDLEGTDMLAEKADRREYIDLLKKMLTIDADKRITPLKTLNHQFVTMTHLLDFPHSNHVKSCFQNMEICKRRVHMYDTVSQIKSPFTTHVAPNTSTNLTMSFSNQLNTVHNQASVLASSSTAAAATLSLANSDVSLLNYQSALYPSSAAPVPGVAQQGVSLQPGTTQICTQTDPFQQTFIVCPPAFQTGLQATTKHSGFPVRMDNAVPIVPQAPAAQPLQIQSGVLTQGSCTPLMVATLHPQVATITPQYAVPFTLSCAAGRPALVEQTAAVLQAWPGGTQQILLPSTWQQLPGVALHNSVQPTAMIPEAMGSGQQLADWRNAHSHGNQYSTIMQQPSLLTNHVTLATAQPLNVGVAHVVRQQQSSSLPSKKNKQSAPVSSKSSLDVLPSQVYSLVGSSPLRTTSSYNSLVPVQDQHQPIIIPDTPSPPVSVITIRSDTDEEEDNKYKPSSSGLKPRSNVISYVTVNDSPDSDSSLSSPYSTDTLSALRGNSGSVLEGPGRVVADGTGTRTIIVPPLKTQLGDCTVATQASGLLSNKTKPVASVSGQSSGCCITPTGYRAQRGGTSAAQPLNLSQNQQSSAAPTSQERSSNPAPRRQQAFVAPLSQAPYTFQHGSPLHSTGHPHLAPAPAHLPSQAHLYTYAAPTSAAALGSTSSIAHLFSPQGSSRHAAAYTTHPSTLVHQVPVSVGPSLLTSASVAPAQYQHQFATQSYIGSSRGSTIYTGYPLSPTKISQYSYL
Chain of 5'-AMP-activated protein kinase catalytic subunit alpha-2 (Homo sapiens) (P54646 whole entry, looked up): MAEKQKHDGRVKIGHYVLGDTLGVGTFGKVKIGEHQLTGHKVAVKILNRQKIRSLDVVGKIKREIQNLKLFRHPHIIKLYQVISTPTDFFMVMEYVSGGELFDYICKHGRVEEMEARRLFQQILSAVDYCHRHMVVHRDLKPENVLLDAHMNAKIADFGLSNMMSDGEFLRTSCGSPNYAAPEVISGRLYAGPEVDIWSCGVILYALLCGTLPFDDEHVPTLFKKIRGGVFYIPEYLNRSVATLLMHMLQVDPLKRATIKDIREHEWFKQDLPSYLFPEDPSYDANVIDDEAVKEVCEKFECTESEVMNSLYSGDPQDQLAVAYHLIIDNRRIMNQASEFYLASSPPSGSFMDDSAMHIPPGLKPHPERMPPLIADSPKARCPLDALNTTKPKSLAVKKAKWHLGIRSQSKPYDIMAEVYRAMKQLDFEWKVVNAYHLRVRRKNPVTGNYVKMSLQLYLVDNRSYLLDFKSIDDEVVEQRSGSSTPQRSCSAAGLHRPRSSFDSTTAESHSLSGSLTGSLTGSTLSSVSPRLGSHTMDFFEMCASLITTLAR
Chain of Vascular endothelial growth factor receptor 2 (Homo sapiens) (P35968 whole entry): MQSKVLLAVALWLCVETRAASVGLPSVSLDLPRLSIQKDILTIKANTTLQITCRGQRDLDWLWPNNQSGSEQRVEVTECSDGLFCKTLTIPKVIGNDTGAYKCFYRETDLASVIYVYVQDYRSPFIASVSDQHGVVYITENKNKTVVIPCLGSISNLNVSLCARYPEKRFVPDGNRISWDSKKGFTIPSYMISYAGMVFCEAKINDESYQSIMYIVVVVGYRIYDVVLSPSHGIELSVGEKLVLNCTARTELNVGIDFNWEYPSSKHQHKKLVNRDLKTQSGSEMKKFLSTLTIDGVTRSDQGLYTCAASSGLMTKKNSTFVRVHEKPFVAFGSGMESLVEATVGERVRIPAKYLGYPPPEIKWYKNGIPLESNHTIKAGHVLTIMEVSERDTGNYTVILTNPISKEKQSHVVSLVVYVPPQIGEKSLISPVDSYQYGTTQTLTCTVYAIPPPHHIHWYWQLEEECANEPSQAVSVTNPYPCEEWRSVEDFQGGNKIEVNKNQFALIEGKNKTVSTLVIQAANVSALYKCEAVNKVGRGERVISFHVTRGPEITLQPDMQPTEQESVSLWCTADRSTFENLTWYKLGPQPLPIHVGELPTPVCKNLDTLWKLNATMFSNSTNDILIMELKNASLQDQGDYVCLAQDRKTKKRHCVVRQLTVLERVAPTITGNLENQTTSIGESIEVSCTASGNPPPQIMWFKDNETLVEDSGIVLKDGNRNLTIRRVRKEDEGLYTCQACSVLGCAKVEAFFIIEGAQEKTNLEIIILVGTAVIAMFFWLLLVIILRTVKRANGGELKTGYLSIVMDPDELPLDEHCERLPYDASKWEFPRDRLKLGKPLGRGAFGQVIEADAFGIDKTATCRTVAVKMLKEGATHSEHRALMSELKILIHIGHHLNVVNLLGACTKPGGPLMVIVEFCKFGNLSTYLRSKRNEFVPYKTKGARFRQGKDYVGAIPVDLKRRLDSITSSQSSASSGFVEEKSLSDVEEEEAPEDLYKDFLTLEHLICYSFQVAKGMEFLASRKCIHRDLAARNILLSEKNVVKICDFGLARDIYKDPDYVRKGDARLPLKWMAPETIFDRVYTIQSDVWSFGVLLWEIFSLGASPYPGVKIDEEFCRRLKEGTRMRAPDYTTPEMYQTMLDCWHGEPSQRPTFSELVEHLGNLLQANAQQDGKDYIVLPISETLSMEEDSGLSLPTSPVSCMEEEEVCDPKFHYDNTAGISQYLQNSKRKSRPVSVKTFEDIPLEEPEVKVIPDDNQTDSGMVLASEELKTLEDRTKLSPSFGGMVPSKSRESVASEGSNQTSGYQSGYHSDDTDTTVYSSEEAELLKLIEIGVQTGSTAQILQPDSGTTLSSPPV
Chain of Mitogen-activated protein kinase kinase kinase 10 (Homo sapiens) (Q02779 whole entry, looked up): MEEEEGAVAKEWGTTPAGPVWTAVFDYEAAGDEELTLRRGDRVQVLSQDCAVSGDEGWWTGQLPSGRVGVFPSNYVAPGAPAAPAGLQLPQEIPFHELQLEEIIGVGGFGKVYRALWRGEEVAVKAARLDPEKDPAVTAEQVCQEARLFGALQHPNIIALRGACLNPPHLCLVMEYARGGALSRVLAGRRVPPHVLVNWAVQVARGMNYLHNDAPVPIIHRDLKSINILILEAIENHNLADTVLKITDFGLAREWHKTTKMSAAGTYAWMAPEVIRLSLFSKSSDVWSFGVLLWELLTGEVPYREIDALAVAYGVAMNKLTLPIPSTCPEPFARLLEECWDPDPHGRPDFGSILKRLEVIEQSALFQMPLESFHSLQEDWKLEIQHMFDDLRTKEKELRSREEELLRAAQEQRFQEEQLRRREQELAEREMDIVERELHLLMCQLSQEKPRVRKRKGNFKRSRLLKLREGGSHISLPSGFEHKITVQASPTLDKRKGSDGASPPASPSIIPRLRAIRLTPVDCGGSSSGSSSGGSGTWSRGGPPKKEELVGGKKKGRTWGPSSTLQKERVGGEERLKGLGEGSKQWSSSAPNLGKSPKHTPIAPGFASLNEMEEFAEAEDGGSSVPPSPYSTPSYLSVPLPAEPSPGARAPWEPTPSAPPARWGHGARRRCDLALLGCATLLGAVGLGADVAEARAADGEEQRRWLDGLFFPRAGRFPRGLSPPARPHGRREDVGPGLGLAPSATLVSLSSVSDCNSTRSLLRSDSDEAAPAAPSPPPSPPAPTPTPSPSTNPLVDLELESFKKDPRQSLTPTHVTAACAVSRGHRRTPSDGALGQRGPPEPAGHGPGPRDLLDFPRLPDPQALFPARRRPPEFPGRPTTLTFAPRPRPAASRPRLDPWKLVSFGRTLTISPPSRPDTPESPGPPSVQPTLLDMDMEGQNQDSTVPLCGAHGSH

As usually defined, the inhibition is the share of the control response that was lost under treatment. On to `O=C(N[C@@H](C1CC1)C(F)(F)F)c1cc(-c2cnn3cc(-c4ccc(F)cc4)cnc23)cs1`, for which the inhibition in assay [1] was 0%. The fold change (FC) in [2] amounted to 0.1; in assay [3] it was 0.
`CNC(=O)c1ccccc1Oc1nc(Nc2cc(OC)c(OC)c(OC)c2)ncc1Br`: the inhibition in assay [4] was 0%. Besides, the fold change (FC) in assay [5] was 0; in assay [6] it was 0.04; in [7] it was 0; in [8] it was 0.68; in [9], 0.
As for `CC(C)[C@H](NC(=O)c1cc(-c2cnn3cc(-c4ccc(OCCN5CCCCC5)cc4)cnc23)cs1)C(F)(F)F`, the inhibition in assay [10] was 6%. The fold change (FC) in assay [11] and in [12] was 0.01 each time.
